Screening data deposited in PubChem BioAssay by The Scripps Research Institute Molecular Screening Center.
Only some compounds are listed: those with a hit (about 0.55% of all), similar ones and a draw of the others.
V1R ag counter: V1a receptor agonism, counter-screen for OXTR agonists; P37288; CHO-V1R cells, Fluo-8 calcium fluorescence, agonist mode; 0% DMSO, 100% 3 nM vasopressin; activation, % at 3 µM; 0.25% of 320,000 active; AID 2797;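 active = activation above the mean activation of all tested compounds plus 3 SD, per screening run, cut at about 20% in these data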;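 note: signal is peak over basal fluorescence ratio across a 100 second FLIPR read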
TRPML3 agonist: activates the human TRPML3 channel. Q8TDD5. HEK293 TRPML3-YFP, Fluo-8 calcium fluorescence; 100% = the carbachol control signal. activation, % at 3 µM. 0.29% of 220,000 active. AID 1448;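 active = activation above its plate's cutoff, the mean activation of the plate's test wells plus 3 SD, cut at about 12% in these data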;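 note: 0% = DMSO only wells and 100% = carbachol wells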
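system = HEK293 cells stably carrying human TRPML3-YFP | doses = one concentration, 3 µM nominal, 0.3% DMSO | timing = dye loading 1 h 37 °C then 30 min ambient, 125 s read | detection = Fluo-8 calcium dye fluorescence, ex 470-495, em 515-575 nm | benchmarks = high control carbachol 87 µM, low control DMSO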
OXTR agonist: activates the human oxytocin receptor. P30559. CHO-OTR cells, Fluo-8 calcium fluorescence; normalized: DMSO 0%, oxytocin 100%. activation, % at 3 µM. 0.32% of 320,000 active;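 active = activation above the mean of all tested compounds plus 3 SD, cutoff set per screening run, cut at about 20% in these data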;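 note: peak over basal fluorescence ratio from a 100 s FLIPR kinetic read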
Target sequence (P30559 whole entry, looked up): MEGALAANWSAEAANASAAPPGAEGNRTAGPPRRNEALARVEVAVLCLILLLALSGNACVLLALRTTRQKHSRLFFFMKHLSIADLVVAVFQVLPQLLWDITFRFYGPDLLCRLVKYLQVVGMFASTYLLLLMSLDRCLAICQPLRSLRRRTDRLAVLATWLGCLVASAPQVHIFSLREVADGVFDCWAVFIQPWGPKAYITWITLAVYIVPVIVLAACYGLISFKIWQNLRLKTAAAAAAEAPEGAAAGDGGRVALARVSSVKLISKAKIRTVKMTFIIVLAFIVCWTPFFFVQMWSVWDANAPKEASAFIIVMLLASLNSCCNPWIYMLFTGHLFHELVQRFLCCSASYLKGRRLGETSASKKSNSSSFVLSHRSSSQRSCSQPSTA
TRPN1 ag: activates the zebrafish TRPN1 channel; 0.18% of 220,000 active; HEK293 zebrafish TRPN1-YFP, Fluo-8 calcium fluorescence; 100% = response to 87 µM carbachol; activation, % at 3 µM; AID 1424;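 active = activation above its plate's cutoff, the mean activation of test wells on that plate plus 3 SD, cut at about 19% in these data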;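 note: 0% = DMSO alone and 100% = 87 µM carbachol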
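Control set: carbachol 87 µM as high control, DMSO as low control; system: HEK293 stable line with zebrafish TRPN1-YFP; read-out: % activation versus carbachol response; detection: intracellular calcium fluorescence with Fluo-8; doses: single test compound dose, 3 µM nominal, 0.3% DMSO; schedule: dye 1 h 37 °C plus 30 min RT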
OXTR potentiator: potentiates the human oxytocin receptor response | P30559 | CHO-OTR cells, Fluo-8 calcium fluorescence, potentiator mode; 0% = oxytocin EC15, 100% = EC100 | activation, % at 3 µM | 0.061% of 320,000 active;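 active = activation above that plate's cutoff, the mean activation of tested compounds plus 3 SD, cut at about 6.6% in these data, passing the limit was not always enough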;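 note: 100% uses oxytocin at 75 nM as the full agonist control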
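Dosing: Single dose, 3.0 µM nominal final compound concentration | Material: Human OTR in CHO cells | Technique: Kinetic Fluo-8 calcium fluorescence | Benchmarks: EC15 oxytocin alone as 0%, 75 nM oxytocin as 100% | Probe or stimulus: Oxytocin at about EC15, sub-maximal agonist stimulus | Incubation: Compound 6 min at room temperature before oxytocin, 100 s read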
OXTR agonist cf: human OXTR agonism, confirmation; shares compounds with OXTR agonist; CHO-OTR cells, Fluo-8 calcium fluorescence, agonist; activation, % at 3 µM; 20% of 390 active;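 active = mean activation above about 20% derived from the earlier single-dose screen, limit read from the data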;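 note: peak over minimum fluorescence ratio per well during a 100 second FLIPR read; 0% = DMSO alone and 100% = oxytocin high control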
V1aR counter 3x: counter-screen for oxytocin receptor agonists: V1a receptor agonists; activation, % at 3 µM; CHO-V1R cells, Fluo-8 calcium fluorescence, agonist; shares compounds with OXTR agonist; 10% of 390 active;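 active = mean activation over triplicate exceeds the hit threshold set in the earlier primary screen, cut at about 20% in these data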;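 note: peak over basal fluorescence ratio within a 100 second read; 0% = DMSO alone and 100% = 3 nM vasopressin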
An asterisk follows results filed as active; / = no result given; ! = not active in a repeat.

SMILES	V1R ag counter	TRPML3 agonist	OXTR agonist	TRPN1 ag	OXTR potentiator	OXTR agonist cf	V1aR counter 3x
Cc1cccc(NC(=O)C2(c3ccc([N+](=O)[O-])cc3)CCCC2)c1	17	2	22*	8	-25	7	3
O=C(COc1ccc2ccc(=O)oc2c1)Nc1cccc(S(=O)(=O)N2CCCCC2)c1	12	/	21*	/	-10	8	9
CC(=O)NNC(=S)NC(=O)c1ccc(C)cc1	1	0	-1	0	-5	/	/
O=c1c2cc(NC(=S)NCCCN3CCC(Cc4ccccc4)CC3)ccc2nc2n1CCCCC2	14	5	20*	6	-27	16	14
O=C(CSc1nc2c(c(=O)[nH]1)CCCC2)Nc1ccc(Cl)cc1F	0	0	0	-1	-2	/	/
Cc1ccccc1NC(=O)c1nnn(-c2ccc3c(c2)OCCO3)c1N	9	/	21*	/	-16	2	2
O=C(NC(Cc1ccccc1)C(=O)O)/C(=C/c1ccc(Cl)cc1)NC(=O)c1ccco1 (configuration not stated)	0	/	0	/	1	/	/
CC12CCC(=O)N1C(C(=O)NCc1ccc(Cl)cc1Cl)CS2 (configuration not stated)	0	/	-1	/	-4	/	/
C[C@H]1CC[C@H]2C(=O)N[C@H](Cc3ccccc3)C(=O)N2[C@@H]1c1ccccc1	0	0	30*	1	-15	5	-1
CN(/N=C/c1ccc(-c2ccc([N+](=O)[O-])cc2)o1)c1ccccc1	18	/	23*	/	-15	96*	100*
CC(C)c1c(C(=O)N/N=C/c2cccs2)nnn1-c1nonc1N	14	/	20*	/	-8	8	10
CC(Sc1ccc(Cl)cc1)C(=O)Nc1ccc(S(=O)(=O)N2CCOCC2)cc1 (configuration not stated)	13	6	29*	9	-23	21*	10
CC(C)(C)CC(C)(C)NCC(O)COc1ccc2c(c1)CCC2 (configuration not stated)	15	1	21*	1	-11	5	4
Cc1nc2ccc(NC(=S)NC(C)C)cc2nc1C	0	1	-1	-2	-3	/	/
COc1cc(CNCCc2ccc(F)cc2)ccc1OCc1ccc(Cl)nc1	13	1	22*	0	-14	10	1
CCCCCCCCCCOC(=O)Cn1c(COc2ccccc2C)[n+](C)c2ccccc21	1	/	22*	/	-3	15	16
OCCC1CN(C2CCN(c3ccccc3)CC2)CCN1Cc1ccc(F)c(F)c1 (configuration not stated)	7	1	3	2	-4	/	/
COc1ccc(CCn2c(C(C)C)nc3c(c(=O)c4ccccc4n3C)c2=O)cc1	10	0	30*	-2	-19	0	13
CC(C)CC1=NN2C(=N)/C(=C\c3coc4ccccc4c3=O)C(=O)N=C2S1	/	4	/	7	/	/	/
COc1ccc(CCNC(=O)CSc2nc(=O)n3cc(C)ccc3n2)cc1OC	2	/	1	/	8	/	/
COc1cc(CNCCc2c[nH]c3ccccc23)ccc1OCc1ccc(F)cc1	12	3	22*	4	-8	18	8
C=CCn1c(=O)c(C(=O)Nc2ccccc2S(N)(=O)=O)c(O)c2ccccc21	-1	0	-2	0	-10	/	/
O=C(NC1CC2CCCC(C1)N2C(=S)NCCc1ccccc1)C1CC1 (configuration not stated)	-1	0	0	2	-5	/	/
Cc1ccc(NC(N)=S)cc1C	-1	1	0	0	-7	/	/
COC(=O)C(NC(=O)c1ccccc1C)(Nc1ncc(S(=O)(=O)c2ccc([N+](=O)[O-])cc2)s1)C(F)(F)F (configuration not stated)	20	6	26*	5	-23	16	9
SMILES	V1R ag counter	TRPML3 agonist	OXTR agonist	TRPN1 ag	OXTR potentiator	OXTR agonist cf	V1aR counter 3x
CN(C)S(=O)(=O)c1cccc(NC(=S)NN=C(Cc2ccccc2)Cc2ccccc2)c1	-1	0	-2	-1	-3	/	/
CN1C(=O)c2cccc3c(Cl)ccc(c23)C1=O	0	1	-2	1	-1	/	/
NN1C(=O)NC(c2ccccc2)(c2ccccc2)C1=O	0	1	1	1	-25	/	/
COc1ccc(Cc2nnc(NC(=O)Nc3ccc(C)cc3)s2)cc1OC	1	/	-1	/	-7	/	/
COc1ccc(CS(=O)(=O)CC2(O)CCN(C(=O)c3cccc(C(F)(F)F)c3)CC2)cc1	0	1	1	0	-5	/	/
CCCNC(=O)CCn1cc(-c2ccc(OC)cc2)nc1-c1ccncc1	1	/	-1	/	3	/	/
COC(=O)c1cccc(NC(=O)NC(=O)c2ccc(Cl)cc2)c1	0	0	0	2	-12	/	/
Cn1cc(CN2CCCC(C(=O)Nc3cccc(-c4cc5ccccc5[nH]4)c3)C2)cn1 (configuration not stated)	5	/	8	/	-14	/	/
CCOC(=O)/C(C#N)=C/Nc1ccccc1NS(=O)(=O)c1cccc(C(C)=O)c1	2	0	50*	0	-1	1	1
CCCCCCCCCCOC(=O)Cn1c(COc2cccc(C)c2)[n+](C)c2ccccc21	13	/	45*	/	-18	34*	23*
C1=C(CCNc2ncnc3c2[nH]c2ccccc23)CCCC1	8	8	21*	21*	-8	16	14
Cc1c(NS(=O)(=O)c2cc(C(=O)NCCN(C)C)ccc2Cl)c(=O)n(-c2ccccc2)n1C	0	/	1	/	-1	/	/
CCCc1ccccc1OCCNC(=O)c1cc(=O)n(C)c(=O)n1C	2	0	4	1	-7	/	/
CN1CCN(CCCN2c3ccccc3Sc3ccc(Cl)cc32)CC1	10	2	25*!	0	-17	11	3
COc1ccc(NS(=O)(=O)c2cccc(C(=O)OCC(=O)Nc3cc(C)on3)c2)cc1	11	-1	4	3	-22	/	/
Cc1cc(C)c2c(=O)n(CC(=O)Nc3cccc(Cl)c3C)sc2n1	19	11	42*	21*	-10	20*	21*
Oc1ccc(C[C@@H]2CNCCN2CCC23CC4CC(CC(C4)C2)C3)cc1	8	/	20*	/	-16	9	3
Fc1ccc([C@@H]2CCNC[C@H]2COc2ccc3c(c2)OCO3)cc1	13	1	23*!	0	-10	11	7
